pEC50, pIC50: −log10 of the molar value.
Columns and labels:
[1] = molecular target: Tyrosine-protein kinase JAK2 (Homo sapiens, UniProt O60674); assay: Inhibition of recombinant human JAK2 (831 to 1132 residues) expressed in insect cells using 5FAM-GEEPLYWSFPAKKK-NH2 as substrate after 10 mins by caliper assay
Method in brief: (§1)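 Biochemical kinase inhibition IC50 measured at 5 mM ATP. Values are the geometric mean of at least two independent experiments.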

[2] = molecular target: T1, Tyrosine-protein kinase JAK1 (Homo sapiens, UniProt P23458); assay: Inhibition of JAK1 in human NCI-H1975 cells assessed as reduction in STAT3 phosphorylation after 1 hr by ELISA; assay type: cell-based
Method in brief: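 Cellular mode-of-action assay in NCI-H1975 cells, read as inhibition of STAT3 phosphorylation. EC50 was derived.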

[3] = molecular target: T1, Tyrosine-protein kinase JAK1; assay: Inhibition of cytoplasmic recombinant human GST-tagged JAK1 (886 to 1154 residues) expressed in insect cells using FITC-C6-KKHTDDGYMPMSPGVA-NH as substrate after 10 mins by caliper assay; method in brief: as §1
[4] = molecular target: T2, Tyrosine-protein kinase JAK3 (Homo sapiens, UniProt P52333); assay: Inhibition of recombinant human JAK3 (781 to 1124 residues) expressed in insect cells using 5FAM-GEEPLYWSFPAKKK-NH2 as substrate after 10 mins by caliper assay; method in brief: as §1
T2 sequence (P52333 whole entry): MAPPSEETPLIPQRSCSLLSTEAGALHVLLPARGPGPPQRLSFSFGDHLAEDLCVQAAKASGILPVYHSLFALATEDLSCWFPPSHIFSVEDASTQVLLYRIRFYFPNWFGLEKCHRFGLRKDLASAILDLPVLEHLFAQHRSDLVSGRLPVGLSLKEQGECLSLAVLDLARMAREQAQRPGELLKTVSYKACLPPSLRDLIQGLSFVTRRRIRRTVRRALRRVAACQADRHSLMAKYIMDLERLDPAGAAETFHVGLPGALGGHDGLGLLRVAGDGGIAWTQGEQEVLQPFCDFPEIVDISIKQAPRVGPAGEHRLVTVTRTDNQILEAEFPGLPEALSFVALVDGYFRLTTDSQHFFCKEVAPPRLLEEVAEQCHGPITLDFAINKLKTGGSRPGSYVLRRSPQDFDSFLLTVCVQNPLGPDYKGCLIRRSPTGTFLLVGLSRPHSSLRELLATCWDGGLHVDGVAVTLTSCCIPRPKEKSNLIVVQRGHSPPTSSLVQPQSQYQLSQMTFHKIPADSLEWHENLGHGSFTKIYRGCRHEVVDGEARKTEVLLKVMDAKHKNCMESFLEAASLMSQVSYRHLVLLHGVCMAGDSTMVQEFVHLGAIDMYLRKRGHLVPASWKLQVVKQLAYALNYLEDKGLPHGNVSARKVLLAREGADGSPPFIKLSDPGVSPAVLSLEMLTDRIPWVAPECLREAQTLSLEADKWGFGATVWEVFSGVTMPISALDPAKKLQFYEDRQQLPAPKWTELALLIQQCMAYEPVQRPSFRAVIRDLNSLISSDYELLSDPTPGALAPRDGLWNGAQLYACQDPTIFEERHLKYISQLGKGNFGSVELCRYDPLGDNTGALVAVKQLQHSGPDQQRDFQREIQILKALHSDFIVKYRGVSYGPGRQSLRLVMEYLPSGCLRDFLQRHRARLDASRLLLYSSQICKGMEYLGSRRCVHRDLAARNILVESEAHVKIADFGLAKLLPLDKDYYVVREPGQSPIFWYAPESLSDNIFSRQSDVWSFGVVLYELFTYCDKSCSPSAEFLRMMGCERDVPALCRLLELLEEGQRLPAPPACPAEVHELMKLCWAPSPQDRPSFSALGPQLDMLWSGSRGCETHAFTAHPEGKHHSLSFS

Homo sapiens = species: Homo sapiens; assay: Selectivity ratio of IC50 for recombinant human JAK2 (831 to 1132 residues) expressed in insect cell to IC50 for cytoplasmic recombinant human GST-tagged JAK1 (886 to 1154 residues) expressed in baculovirus
Method in brief: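 Biochemical IC50s measured against JAK1 and JAK2 at 5 mM ATP. Each IC50 is the geometric mean of at least two independent experiments. The ratio is the JAK2 IC50 divided by the JAK1 IC50.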

[5] = Octanol-water partition coefficient, log D of the compound in sodium phosphate buffer at pH 7.4 after 5 hrs by shake-flask assay; assay type: physicochemical
A549 = assay: Antiproliferative activity against human A549 cells after 48 hrs by Alamar Blue based assay; assay type: functional; conditions: A549, 48 h
Method in brief: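 Antiproliferation assay in A549 cells, reported as GI50.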

[6] = molecular target: Non-receptor tyrosine-protein kinase TYK2 (Homo sapiens, UniProt P29597); assay: Inhibition of recombinant human N-terminal GST-tagged TYK2 (871 to 1187 residues) expressed in baculovirus expression system using 5FAM-GEEPLYWSFPAKKK-NH2 as substrate after 10 mins by caliper assay; method in brief: as §1
[7] = Intrinsic clearance in human liver microsomes; assay type: ADME, microsome; conditions: read-out: CLH

T1 sequence (P23458 whole entry): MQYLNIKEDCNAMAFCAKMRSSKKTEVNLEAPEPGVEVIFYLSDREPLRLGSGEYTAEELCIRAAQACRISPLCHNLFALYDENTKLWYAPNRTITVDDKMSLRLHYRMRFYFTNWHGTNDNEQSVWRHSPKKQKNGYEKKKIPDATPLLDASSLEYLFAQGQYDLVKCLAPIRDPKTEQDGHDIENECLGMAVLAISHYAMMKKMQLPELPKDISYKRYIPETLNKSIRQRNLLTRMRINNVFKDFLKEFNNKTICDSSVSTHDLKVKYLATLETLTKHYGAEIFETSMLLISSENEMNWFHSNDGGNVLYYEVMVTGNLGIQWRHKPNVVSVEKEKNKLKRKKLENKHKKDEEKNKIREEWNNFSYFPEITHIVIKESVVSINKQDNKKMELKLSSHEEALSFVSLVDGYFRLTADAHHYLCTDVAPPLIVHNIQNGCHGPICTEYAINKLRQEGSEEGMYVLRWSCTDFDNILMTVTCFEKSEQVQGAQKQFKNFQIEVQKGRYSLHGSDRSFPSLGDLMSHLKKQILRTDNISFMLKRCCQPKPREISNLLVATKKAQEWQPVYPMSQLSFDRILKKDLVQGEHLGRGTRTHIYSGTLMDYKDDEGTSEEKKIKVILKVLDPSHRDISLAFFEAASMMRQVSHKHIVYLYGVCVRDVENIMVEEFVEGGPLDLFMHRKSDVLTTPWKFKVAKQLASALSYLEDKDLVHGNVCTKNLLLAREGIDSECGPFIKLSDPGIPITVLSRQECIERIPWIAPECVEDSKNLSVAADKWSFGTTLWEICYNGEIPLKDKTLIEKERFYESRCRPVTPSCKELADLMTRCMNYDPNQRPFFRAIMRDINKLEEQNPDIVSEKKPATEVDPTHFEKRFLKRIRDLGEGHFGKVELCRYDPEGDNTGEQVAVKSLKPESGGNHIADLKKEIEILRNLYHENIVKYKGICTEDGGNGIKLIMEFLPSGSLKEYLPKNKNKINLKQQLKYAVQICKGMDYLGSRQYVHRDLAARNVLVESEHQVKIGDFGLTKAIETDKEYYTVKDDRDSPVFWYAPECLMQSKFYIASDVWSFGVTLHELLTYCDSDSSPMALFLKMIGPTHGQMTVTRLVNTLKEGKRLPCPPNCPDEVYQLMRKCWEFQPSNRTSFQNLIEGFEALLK
Sequence of Tyrosine-protein kinase JAK2 (O60674 whole entry, the tested form may be a part): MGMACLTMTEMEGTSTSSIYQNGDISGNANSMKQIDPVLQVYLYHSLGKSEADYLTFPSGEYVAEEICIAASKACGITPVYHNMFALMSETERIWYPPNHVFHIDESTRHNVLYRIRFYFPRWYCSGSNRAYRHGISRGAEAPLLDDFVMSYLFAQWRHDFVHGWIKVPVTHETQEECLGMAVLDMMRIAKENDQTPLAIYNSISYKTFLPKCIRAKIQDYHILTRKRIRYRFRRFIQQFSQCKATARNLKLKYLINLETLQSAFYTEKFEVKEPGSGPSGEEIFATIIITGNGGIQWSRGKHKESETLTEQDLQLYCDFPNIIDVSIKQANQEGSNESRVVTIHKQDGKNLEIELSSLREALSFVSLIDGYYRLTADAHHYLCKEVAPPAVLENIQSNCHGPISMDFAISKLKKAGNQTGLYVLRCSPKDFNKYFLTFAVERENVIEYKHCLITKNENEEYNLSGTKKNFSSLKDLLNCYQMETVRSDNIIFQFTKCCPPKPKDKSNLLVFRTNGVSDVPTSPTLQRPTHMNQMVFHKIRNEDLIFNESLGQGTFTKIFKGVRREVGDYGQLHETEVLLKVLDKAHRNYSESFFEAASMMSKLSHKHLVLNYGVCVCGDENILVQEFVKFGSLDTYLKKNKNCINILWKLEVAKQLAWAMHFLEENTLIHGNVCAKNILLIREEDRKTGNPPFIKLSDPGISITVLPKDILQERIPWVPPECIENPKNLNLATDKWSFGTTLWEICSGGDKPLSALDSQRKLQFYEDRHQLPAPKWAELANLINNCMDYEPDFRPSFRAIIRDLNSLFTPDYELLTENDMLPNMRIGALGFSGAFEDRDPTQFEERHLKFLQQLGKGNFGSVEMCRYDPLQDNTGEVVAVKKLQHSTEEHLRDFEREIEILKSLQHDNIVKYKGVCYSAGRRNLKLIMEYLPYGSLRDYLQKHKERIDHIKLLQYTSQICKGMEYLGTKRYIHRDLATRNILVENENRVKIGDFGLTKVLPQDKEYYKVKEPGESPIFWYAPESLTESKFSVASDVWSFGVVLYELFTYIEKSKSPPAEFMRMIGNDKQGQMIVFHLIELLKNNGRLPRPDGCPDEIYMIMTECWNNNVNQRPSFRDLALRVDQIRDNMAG
Sequence of Non-receptor tyrosine-protein kinase TYK2 (P29597 whole entry, the tested form may be a part): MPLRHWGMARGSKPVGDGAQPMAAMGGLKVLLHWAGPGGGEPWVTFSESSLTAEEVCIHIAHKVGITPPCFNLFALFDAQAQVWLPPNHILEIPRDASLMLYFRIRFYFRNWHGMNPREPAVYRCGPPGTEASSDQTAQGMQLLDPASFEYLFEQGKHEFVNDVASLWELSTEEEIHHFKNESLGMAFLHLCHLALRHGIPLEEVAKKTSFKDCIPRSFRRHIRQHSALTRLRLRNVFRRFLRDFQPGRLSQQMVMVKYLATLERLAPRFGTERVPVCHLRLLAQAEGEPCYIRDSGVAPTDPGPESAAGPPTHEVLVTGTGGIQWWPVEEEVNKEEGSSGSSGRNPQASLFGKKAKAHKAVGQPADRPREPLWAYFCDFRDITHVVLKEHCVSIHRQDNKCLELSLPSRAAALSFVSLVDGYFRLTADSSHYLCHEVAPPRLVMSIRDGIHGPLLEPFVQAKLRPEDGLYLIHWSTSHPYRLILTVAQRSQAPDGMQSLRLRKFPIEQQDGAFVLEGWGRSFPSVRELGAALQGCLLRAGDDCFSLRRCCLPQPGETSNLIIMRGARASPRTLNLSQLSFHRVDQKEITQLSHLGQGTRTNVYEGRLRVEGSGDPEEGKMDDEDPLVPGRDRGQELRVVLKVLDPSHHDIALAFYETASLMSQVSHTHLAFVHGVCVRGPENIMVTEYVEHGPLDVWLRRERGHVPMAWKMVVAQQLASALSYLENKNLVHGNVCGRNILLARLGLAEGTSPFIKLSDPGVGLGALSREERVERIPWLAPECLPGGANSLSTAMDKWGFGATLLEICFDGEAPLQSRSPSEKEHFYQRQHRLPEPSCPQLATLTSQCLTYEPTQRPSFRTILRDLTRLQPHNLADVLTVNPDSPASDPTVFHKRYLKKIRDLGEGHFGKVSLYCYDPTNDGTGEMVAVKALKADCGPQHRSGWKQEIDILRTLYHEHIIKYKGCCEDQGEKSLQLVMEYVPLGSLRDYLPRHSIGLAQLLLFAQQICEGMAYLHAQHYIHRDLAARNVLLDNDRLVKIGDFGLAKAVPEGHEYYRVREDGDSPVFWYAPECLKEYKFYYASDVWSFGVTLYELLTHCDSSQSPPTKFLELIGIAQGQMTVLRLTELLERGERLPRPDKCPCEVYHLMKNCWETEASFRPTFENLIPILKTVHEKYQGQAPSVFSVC

Which results are given for `Cc1cnc(Nc2cc(N3C[C@@H]4C[C@H]3CN4C)cc(C(F)F)c2F)nc1Nc1cccc(CO)c1`?
pIC50 [1]: < 4.52; pEC50 [2]: 7.59; pIC50 [3]: 7.26; pIC50 [4]: < 4.52

With `CN1CCN(c2cc(Nc3nccc(Nc4ccc(F)c(Cl)c4F)n3)cc(S(C)(=O)=O)c2)CC1` as the compound, how does the pIC50 [1] read?
Its pIC50 is 7.44.

And the Ratio IC50 (Homo sapiens)?
The Ratio IC50 was over 10.

What about the pIC50 [3] of the same compound?
The pIC50 was over 8.52.

And the pIC50 [4]?
Its pIC50 is 6.33.

What does the source list for `Cc1cnc(Nc2cc(N3C[C@@H]4C[C@H]3CN4C)ccc2F)nc1Nc1cccc(CO)c1`?
pIC50 [1]: < 4.52; pEC50 [2]: 7.00; pIC50 [3]: 6.93; pIC50 [4]: < 4.52

With `Cc1cnc(Nc2cc(N3CCN(CCO)CC3)cc(S(C)(=O)=O)c2)nc1Nc1cccc(CO)c1` as the compound, how does the pIC50 [1] read?
The pIC50 was 6.09.

And the pEC50 [2]?
The pEC50 was under 5.52.

And the logD at 5 h [5]?
The logD at 5 h was 1.29.

What about the pIC50 [3] of the same compound?
Its pIC50 is 8.22.

And the pIC50 [4]?
Its pIC50 is under 4.52.

With `Cc1cnc(Nc2cc(N3CCOCC3)cc(S(C)(=O)=O)c2)nc1Nc1cccc(CO)c1` as the compound, how does the pIC50 [1] read?
The pIC50 was 6.38.

What about the Ratio IC50 (Homo sapiens) of the same compound?
The Ratio IC50 was 32.

What about the pIC50 [3] of the same compound?
The pIC50 was 7.89.

What about the pIC50 [4] of the same compound?
The pIC50 was under 4.52.

What does the source list for `CN1CCN(c2cc(Nc3ncc(F)c(Nc4cccc(CO)c4)n3)cc(S(C)(=O)=O)c2)CC1`?
pIC50 [1]: 5.19; Ratio IC50 (Homo sapiens): 150; logD at 5 h [5]: 1.84; pIC50 [3]: 7.38; pIC50 [4]: < 4.52

With `CCC(CC)Nc1nc(Nc2cc(N3C[C@@H]4C[C@H]3CN4C)cnc2F)ncc1C` as the compound, how does the pIC50 [1] read?
Its pIC50 is under 4.52.

And the pEC50 [2]?
The pEC50 was 7.36.

And the GI50 (A549)?
The GI50 was over 10 µM.

What about the pIC50 [3] of the same compound?
The pIC50 was 7.54.

What about the pIC50 [6] of the same compound?
Its pIC50 is under 4.52.

What about the pIC50 [4] of the same compound?
Its pIC50 is under 4.52.

For `Cc1cnc(Nc2cc(N3CCN(C)CC3)cc(S(C)(=O)=O)c2)nc1Nc1cccc(CO)c1`, which microsomal CLint [7] is on record?
The microsomal CLint was 59.5 µL/min/mg.

And the pIC50 [1]?
Its pIC50 is 6.03.

What about the pEC50 [2] of the same compound?
Its pEC50 is 7.00.

What about the Ratio IC50 (Homo sapiens) of the same compound?
The Ratio IC50 was over 309.

And the logD at 5 h [5]?
The logD at 5 h was 1.74.

What about the pIC50 [3] of the same compound?
The pIC50 was over 8.52.

And the pIC50 [4]?
Its pIC50 is under 4.52.

With `COCCN1CCN(c2cc(Nc3ncc(C)c(Nc4cccc(CO)c4)n3)cc(S(C)(=O)=O)c2)CC1` as the compound, how does the pIC50 [1] read?
Its pIC50 is 5.99.

And the pEC50 [2]?
The pEC50 was 6.72.

And the logD at 5 h [5]?
Its logD at 5 h is 1.9.

What about the pIC50 [3] of the same compound?
Its pIC50 is 7.92.

And the pIC50 [4]?
Its pIC50 is under 4.52.

Which results are given for `CN1CCN(c2cc(Nc3ncc(Cl)c(Nc4cccc(CO)c4)n3)cc(S(C)(=O)=O)c2)CC1`?
pIC50 [1]: 6.14; Ratio IC50 (Homo sapiens): > 240; logD at 5 h [5]: 2.16; pIC50 [3]: > 8.52; pIC50 [4]: 4.90

For `Cc1cnc(Nc2cc(N3C[C@@H]4C[C@H]3CN4C)cc(S(C)(=O)=O)c2)nc1Nc1cccc(CO)c1`, which microsomal CLint [7] is on record?
Its microsomal CLint is 7.32 µL/min/mg.

And the pIC50 [1]?
Its pIC50 is 5.93.

What about the pEC50 [2] of the same compound?
Its pEC50 is 7.04.

And the logD at 5 h [5]?
Its logD at 5 h is 0.82.

And the pIC50 [3]?
Its pIC50 is over 8.52.

And the pIC50 [4]?
The pIC50 was under 4.55.

Which results are given for `Cc1cnc(Nc2cc(N3C[C@@H]4C[C@H]3CN4C)cnc2F)nc1N[C@H](C)C(C)C`?
pIC50 [1]: < 4.52; pEC50 [2]: 7.30; pIC50 [3]: 7.59; pIC50 [6]: 4.61

With `Cc1cnc(Nc2cc(N3CCNCC3)cc(S(C)(=O)=O)c2)nc1Nc1cccc(CO)c1` as the compound, how does the pIC50 [1] read?
Its pIC50 is 6.02.

What about the pEC50 [2] of the same compound?
Its pEC50 is 6.30.

What about the logD at 5 h [5] of the same compound?
The logD at 5 h was 1.09.

What about the pIC50 [3] of the same compound?
The pIC50 was over 8.52.

And the pIC50 [4]?
Its pIC50 is under 4.52.

With `Cc1cnc(Nc2cc(N3CCOCC3)cc(N3CCOCC3)c2)nc1Nc1cccc(CO)c1` as the compound, how does the pIC50 [1] read?
The pIC50 was over 8.52.

What about the Ratio IC50 (Homo sapiens) of the same compound?
The Ratio IC50 was under 0.75.

And the pIC50 [3]?
The pIC50 was 8.40.

What about the pIC50 [4] of the same compound?
Its pIC50 is 6.43.

With `Cc1cnc(Nc2cc(N3C[C@@H]4C[C@H]3CN4C)cnc2F)nc1Nc1cccc(CO)c1` as the compound, how does the pIC50 [1] read?
Its pIC50 is under 4.52.

And the pEC50 [2]?
The pEC50 was 7.17.

And the GI50 (A549)?
Its GI50 is 0.253 µM.

What about the pIC50 [3] of the same compound?
The pIC50 was 7.40.

And the pIC50 [4]?
Its pIC50 is under 4.52.

Which results are given for `Cc1cnc(Nc2cc(C(F)F)cc(N3C[C@@H]4C[C@H]3CN4C)c2)nc1Nc1cccc(CO)c1`?
pIC50 [1]: 6.42; pEC50 [2]: 7.43; pIC50 [3]: 7.80; pIC50 [4]: 4.74

With `CN1CCN(c2cc(Nc3nccc(Nc4cccc(CO)c4)n3)cc(S(C)(=O)=O)c2)CC1` as the compound, how does the pIC50 [1] read?
The pIC50 was 4.86.

What about the Ratio IC50 (Homo sapiens) of the same compound?
Its Ratio IC50 is 140.

And the logD at 5 h [5]?
Its logD at 5 h is 1.75.

What about the pIC50 [3] of the same compound?
Its pIC50 is 7.00 to 8.52.

And the pIC50 [4]?
The pIC50 was under 4.52.

With `Cc1cnc(Nc2cc(N3C[C@@H](C)N[C@@H](C)C3)cc(S(C)(=O)=O)c2)nc1Nc1cccc(CO)c1` as the compound, how does the pIC50 [1] read?
Its pIC50 is 6.00.

And the pEC50 [2]?
The pEC50 was 6.49.

And the logD at 5 h [5]?
Its logD at 5 h is 1.24.

What about the pIC50 [3] of the same compound?
Its pIC50 is 8.30.

And the pIC50 [4]?
Its pIC50 is under 4.52.

With `CN1CCN(c2cc(Nc3ncc(Br)c(Nc4cccc(CO)c4)n3)cc(S(C)(=O)=O)c2)CC1` as the compound, how does the pIC50 [1] read?
The pIC50 was 6.44.

And the Ratio IC50 (Homo sapiens)?
Its Ratio IC50 is over 120.

What about the logD at 5 h [5] of the same compound?
Its logD at 5 h is 2.43.

What about the pIC50 [3] of the same compound?
Its pIC50 is over 8.52.

What about the pIC50 [4] of the same compound?
The pIC50 was 5.18.

With `Cc1cnc(Nc2cccc(N3CCN(C)CC3)c2)nc1Nc1cccc(CO)c1` as the compound, how does the pIC50 [1] read?
The pIC50 was 6.45.

And the Ratio IC50 (Homo sapiens)?
Its Ratio IC50 is 6.5.

And the pIC50 [3]?
The pIC50 was 7.26.

What about the pIC50 [4] of the same compound?
The pIC50 was 4.69.

What does the source list for `CC(=O)N1CCN(c2cc(Nc3ncc(C)c(Nc4cccc(CO)c4)n3)cc(S(C)(=O)=O)c2)CC1`?
pIC50 [1]: 6.46; pEC50 [2]: < 5.52; logD at 5 h [5]: 1.74; pIC50 [3]: 8.00; pIC50 [4]: 4.61

Reference: ChEMBL document CHEMBL4138312 (J Med Chem, 2018)
